Measurements collected from several papers.
Each line is one published result; the experiments were not run side by side.

Structure (SMILES)	tested on	assay	test system	setting	endpoint	result
COc1cccc2c1C(=O)c1c(O)c3c(c(O)c1C2=O)C[C@@](O)(C(=O)CO)C[C@@H]3O[C@H]1C[C@H](N)[C@H](O)[C@H](C)O1	Caco-2	cell growth or viability, MTT		12.5 µg/mL, 48 h, serum-free	viability	40.5%
Cc1[nH]c(C(=O)Nc2ccc(C(=O)NCC(=O)O)cc2N2CCN(C(=O)OC(C)(C)C)CC2)c(Cl)c1Cl	Klebsiella pneumoniae	microbial growth, broth dilution	ATCC700603		MIC	> 32 µg/mL
COc1ccc(CNC[C@](O)(COCc2ccc(F)cc2)[C@@H]2CC[C@@H](C)C[C@H]2OCc2ccc(F)cc2)cc1	A2780	cell growth or viability, MTT		10 µM, 72 h	inhibition	93.8%
NC(=O)c1ccc(Oc2ccc(C(=O)C(Cl)Cl)cc2[N+](=O)[O-])cc1	NCI-H1650	cell growth or viability, MTT		2.5 µM	inhibition	59.3%
CO[C@@H]1[C@@H](OC(N)=O)[C@@H](O)[C@H](Oc2ccc3c(O)c(NC(=O)c4ccc(O)c(CC=C(C)C)c4)c(=O)oc3c2C)OC1(C)C	Klebsiella pneumoniae	microbial growth, broth dilution	ATCC10031		MIC	0.5 µg/mL
CN[C@H](CC(C)C)C(=O)N[C@H]1C(=O)N[C@@H](CC(N)=O)C(=O)N[C@H]2C(=O)N[C@H]3C(=O)N[C@H](C(=O)N[C@H](C(=O)O)c4cc(O)cc(O)c4-c4cc3ccc4O)[C@H](O)c3ccc(c(Cl)c3)Oc3cc2cc(c3O[C@@H]2O[C@H](CO)[C@@H](O)[C@H](O)[C@H]2O[C@H]2C[C@](C)(N)[C@H](O)[C@H](C)O2)Oc2ccc(cc2Cl)[C@H]1O	Streptococcus pneumoniae	microbial growth	ATCC49619		MIC	0.25 µM
C[C@@H]1CC[C@@H]([C@](C)(O)CNCc2cccc(F)c2)[C@H](OCc2ccccc2)C1	A2780	cell growth or viability, MTT		10 µM, 72 h	inhibition	30.6%
CC(=O)Nc1ccc(Oc2ccc(C(=O)C(Cl)Cl)cc2[N+](=O)[O-])cc1Cl	NCI-H1650	cell growth or viability, MTT		2.5 µM	inhibition	77.8%
Cc1[nH]c(C(=O)Nc2ccc(C(=O)NCC(=O)O)cc2N2CC[C@@H](NC(=O)OC(C)(C)C)C2)c(Cl)c1Cl	Klebsiella pneumoniae	microbial growth, broth dilution	ATCC700603		MIC	> 32 µg/mL
COc1ccc(COC[C@@](O)(CNCc2ccccc2)[C@@H]2CC[C@@H](C)C[C@H]2OCc2ccc(OC)cc2)cc1	A2780	cell growth or viability, MTT		30 µM, 72 h	inhibition	100%
C=CC(=O)NC1CCN(c2ncc3ncnc(Nc4ccc(Oc5ccc6c(c5)ncn6C)c(C)c4)c3n2)CC1	LS180	cell growth or viability			EC50	5480 nM
C[C@@H]1CC[C@@H]([C@](C)(O)CNCc2cccc3ccccc23)[C@H](OCc2ccccc2)C1	A2780	cell growth or viability, MTT		30 µM, 72 h	inhibition	94.2%
Cl.N[C@@H]1CCN(c2cc(C(=O)NCC(=O)O)ccc2NC(=O)c2cc(Br)c(Br)[nH]2)C1	Klebsiella pneumoniae	microbial growth, broth dilution	ATCC700603		MIC	> 32 µg/mL
COc1ccc(CNC[C@](O)(COCc2ccc(OC)cc2)[C@@H]2CC[C@@H](C)C[C@H]2OCc2ccc(OC)cc2)cc1	A2780	cell growth or viability, MTT		10 µM, 72 h	inhibition	98.7%
C=C(F)C(=O)N1CCN(c2nc(OC[C@@H]3CCCN3C)nc3c2CCN(c2cccc4cccc(Cl)c24)C3)C[C@@H]1CC#N	NCI-H2122	cell growth or viability, ATP luminescence			IC50	192 nM
